Assay results: paper PMC6087492 (Bioorganic & medicinal chemistry, 2018)

What was measured:
OXR1 = target: T1, OXR1 (Homo sapiens, UniProt Q8N573); experiment: OXR1 degradation assay using western blot; type: cell-based; conditions: 5 µM, 24 h, WI-38 IR-SCs and NCs
T1 sequence (Q8N573 1-874): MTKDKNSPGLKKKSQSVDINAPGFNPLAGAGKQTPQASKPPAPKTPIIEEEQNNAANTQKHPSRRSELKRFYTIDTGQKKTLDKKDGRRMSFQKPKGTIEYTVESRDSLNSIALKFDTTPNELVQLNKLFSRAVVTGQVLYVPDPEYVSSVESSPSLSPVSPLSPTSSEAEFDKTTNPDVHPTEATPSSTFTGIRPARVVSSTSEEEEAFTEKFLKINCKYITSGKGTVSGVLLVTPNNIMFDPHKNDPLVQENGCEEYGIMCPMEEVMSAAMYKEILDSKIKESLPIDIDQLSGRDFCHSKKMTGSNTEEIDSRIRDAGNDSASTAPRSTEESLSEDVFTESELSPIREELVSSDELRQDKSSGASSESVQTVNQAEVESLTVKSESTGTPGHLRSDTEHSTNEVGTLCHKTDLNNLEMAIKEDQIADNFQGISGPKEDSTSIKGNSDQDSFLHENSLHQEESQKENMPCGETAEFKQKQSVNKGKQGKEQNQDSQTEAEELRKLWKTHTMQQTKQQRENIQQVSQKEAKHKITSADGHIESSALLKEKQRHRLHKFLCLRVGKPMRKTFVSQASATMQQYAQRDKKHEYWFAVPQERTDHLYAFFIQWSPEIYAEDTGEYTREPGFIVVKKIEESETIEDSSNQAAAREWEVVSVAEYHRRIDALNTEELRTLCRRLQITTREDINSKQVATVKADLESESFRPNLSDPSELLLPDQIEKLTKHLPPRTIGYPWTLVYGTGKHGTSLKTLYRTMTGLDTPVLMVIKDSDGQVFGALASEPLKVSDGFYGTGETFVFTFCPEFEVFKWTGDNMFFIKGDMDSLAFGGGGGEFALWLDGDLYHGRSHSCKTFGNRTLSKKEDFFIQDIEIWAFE
Summary of the method: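 Low-passage (<25) WI-38 cells, plus senescent cells made by 15 Gy ¹³⁷Cs γ-irradiation (1.080 Gy/min). Both cultured at 37 °C, 5% CO2, then given 5 µM test compound or vehicle for 24 h. Lysed in RIPA with EDTA/EGTA and transferred to PVDF. Blocked with 5% nonfat milk/TBST. Probed overnight at 4 °C for OXR1 and β-actin, HRP secondaries, ECL/autoradiography. Quantified as mean ± SEM, n = 3.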

mice = conditions: cited from earlier work
[1] = system: ROS production in WI-38 IR-SCs; experiment: ROS assay with dihydrorhodamine 123, flow cytometry; type: cell-based, Human; conditions: […] treatment, DHR 123 30 min
WI-38 IR-SCs = experiment: Apoptosis assay, Annexin V / propidium iodide flow cytometry; type: cell-based, Human; conditions: QVD 10 µM with 49 1 µM, 48 h and 72 h

SMILES	OXR1 levels (western blot) (OXR1)	further results
C=C1CCCN(C(=O)/C=C/c2cc(OC)c(OC)c(OC)c2)C1=O [Compound 47, (E)-3-Methylene-1-(3-(3,4,5-trimethoxyphenyl)acryloyl)piperidin-2-one]	selectively reduced the levels of OXR1 in SCs	–
C=C1CCN(C(=O)/C=C/c2cc(OC)c(OC)c(OC)c2)C1=O [Compound 48, (E)-3-Methylene-1-(3-(3,4,5-trimethoxyphenyl)acryloyl)pyrrolidin-2-one]	selectively reduced the levels of OXR1 in SCs	–
C=C1CCCCN(C(=O)/C=C/c2cc(OC)c(OC)c(OC)c2)C1=O [Compound 49, (E)-3-Methylene-1-(3-(3,4,5-trimethoxyphenyl)acryloyl)azepan-2-one]	selectively reduced the levels of OXR1 in SCs	–
COc1cc(/C=C/C(=O)N2CCC=CC2=O)cc(OC)c1OC [PL, piperlongumine]	abrogated the upregulation of OXR1	maximum tolerated oral dose (mice; mice, oral): > 1000 mg/kg; effective therapeutic dose for cancer (mice; oral dosing): ≥ 2.4 mg/kg; ROS levels (DHR 123 fluorescence) [1]: moderate increase of the ROS levels
CC(C)[C@H](NC(=O)c1ccc2ccccc2n1)C(=O)N[C@@H](CC(=O)O)C(=O)COc1c(F)cccc1F [QVD]	–	effect of pan-caspase inhibitor on 49-induced apoptosis and death (WI-38 IR-SCs): significantly reduced apoptosis and partially rescued SCs from 49-induced death
